Results from ChEMBL document CHEMBL1124846, “Synthesis, antiproliferative, and antiviral activity of certain 4-substituted and 4,5-disubstituted 7-[(1,3-dihydroxy-2-propoxy)methyl]pyrrolo[2,3-d]pyrimidines” (J Med Chem, 1990).

Assays:
Mus musculus [1] = assay: Compound was evaluated for 15 mice treated ip twice daily for 5 days at a dose of 16.7 mg/kg at 48 hr followed (MCMV) virus inoculation; format: functional; details: route intraperitoneal
Outline: (§1)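 Three-week-old female Swiss Webster mice inoculated ip with 2×10^5 PFU MCMV Smith strain. Groups of 15 dosed ip twice daily for 5 days, starting 6, 24 or 48 h post-inoculation. Held 21 days with daily mortality checks. Final mortality and mean day of death (dying animals) computed. Mortality versus placebo by Fisher Exact Test, MDD by Mann–Whitney U-rank test.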

Mus musculus [2] = assay: Compound was evaluated for 15 mice treated ip twice daily for 5 days at a dose of 16.7 mg/kg at 24 hr followed (MCMV) virus inoculation; format: functional; details: route intraperitoneal; outline: as §1
Mus musculus [3] = assay: Compound was evaluated for mean day of death at 1.9 mg/kg at 24 h; format: functional; outline: as §1
[4] = Cytotoxicity of AD169 strain of HCMV in human foreskin fibroblasts cells; format: functional, cell-based; details: Fibroblast
Mus musculus [5] = assay: Compound was evaluated for percent mortality of mice inoculated with murine cytomegalovirus at a concentration of 16.7 mg/kg at 6 h; format: organism-based; parameters: dose 16.7 mg/kg; details: in vivo; outline: as §1
Mus musculus [6] = assay: Compound was evaluated for mean day of death at 16.7 mg/kg at 24 h; format: functional; outline: as §1
Mus musculus [7] = assay: Compound was evaluated for 15 mice treated ip twice daily for 5 days at a dose of 5.6 mg/kg followed (MCMV) virus inoculation; format: functional; details: route intraperitoneal
Mus musculus [8] = assay: Compound was evaluated for 15 mice treated ip twice daily for 5 days at a dose of 50 mg/kg at 48 hr followed (MCMV) virus inoculation; format: functional; details: route intraperitoneal; outline: as §1
Mus musculus [9] = assay: Compound was evaluated for 15 mice treated ip twice daily for 5 days at a dose of 5.6 mg/kg at 48 hr followed (MCMV) virus inoculation; format: functional; details: route intraperitoneal; outline: as §1
Mus musculus [10] = organism: Mus musculus; assay: Inhibition of herpes simplex virus […](HSV-2) in mouse embryo fibroblasts cell lines was determined by plaque assay; format: functional, organism-based; details: Fibroblast
Outline: (§2)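 Plaque reduction used MCMV Smith in primary mouse embryo fibroblasts, HCMV AD169 in low-passage HFF, and HSV-1 E-377 and HSV-2 MS in MEF, rabbit kidney or HFF. IC50 was determined against untreated controls; two or more experiments.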

Mus musculus [11] = assay: Compound was evaluated for mean day of death at 16.7 mg/kg at 48 h; format: functional; outline: as §1
[12] = Compound was evaluated for cytotoxic activity against BSC cells; format: functional, cell-based; details: Cercopithecidae
Outline: (§3)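 Visual cytotoxicity in uninfected areas of plaque-reduction cultures. HFF cells grown in MEM(E) + 10% FBS for HCMV (Towne) assays; BSC-1 cells for HSV-1 (S-148) assays. Drug in overlay medium. Cytopathology scored 0 to 4+ at 35- and 60-fold magnification on the staining day.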

[13] = Inhibition of herpes simplex virus type 1(HSV-1) in monkey kidney cell was determined by plaque assay; format: functional, cell-based; details: Cercopithecidae
Outline: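 HSV-1 S-148 strain plaque reduction in BSC-1 monkey kidney monolayers, with about 100 PFU inoculum and compound dissolved in the overlay medium. IC50 came from linear regression of percent inhibition against log concentration, with a positive control in each set.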

Mus musculus [14] = assay: Compound was evaluated for 15 mice treated ip twice daily for 5 days at a dose of 1.9 mg/kg followed (MCMV) virus inoculation; format: functional; details: route intraperitoneal
Mus musculus [15] = assay: Compound was evaluated for 15 mice treated ip twice daily for 5 days at a dose of 16.7 mg/kg at 6 hr followed (MCMV) virus inoculation; format: functional; details: route intraperitoneal; outline: as §1
[16] = Compound was evaluated for percent mortality of mice inoculated with murine cytomegalovirus at a concentration of 16.7 mg/kg; drug toxicity control; format: organism-based; parameters: dose 16.7 mg/kg; details: mouse, in vivo
Outline: (§4)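 Drug toxicity control: uninfected three-week-old female Swiss Webster mice, groups of 15, dosed ip twice daily for 5 days. Held 21 days with daily mortality checks. Final mortality and mean day of death for animals that died were calculated.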

[17] = Compound was evaluated for cytotoxic activity against HFF cells; format: functional, cell-based; details: Homo sapiens; outline: as §3
Mus musculus [18] = assay: Compound was evaluated for 15 mice treated ip twice daily for 5 days at a dose of 1.9 mg/kg at 48 hr followed (MCMV) virus inoculation; format: functional; details: route intraperitoneal; outline: as §1
Mus musculus [19] = assay: Compound was evaluated for mean day of death at 16.7 mg/kg at 6 h; format: functional; outline: as §1
[20] = Inhibition of herpes simplex virus (HSV-2) in human foreskin fibroblasts cell lines was determined by plaque assay; details: Fibroblast
Mus musculus [21] = assay: Compound was evaluated for 15 mice treated ip twice daily for 5 days at a dose of 5.6 mg/kg at 6 hr followed (MCMV) virus inoculation; format: functional; details: route intraperitoneal; outline: as §1
[22] = Inhibition of herpes simplex virus type 1(HSV-1) in human foreskin fibroblasts cell lines was determined by plaque assay; format: functional, cell-based; details: Fibroblast; outline: as §2
Mus musculus [23] = assay: Compound was evaluated for mean day of death at 16.7 mg/kg; drug toxicity control; format: functional; outline: as §4
L1210 [24] = assay: In vitro inhibition of L1210 cell growth.; format: functional, Mus musculus; parameters: concentration or dose not given beside the values
Outline: (§5)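 Murine L1210 leukemia cells in static suspension culture in Fischer's medium with compound for 4 days. Growth rate is the ratio of control to treated population doubling time; where the rate changed, the final rate was used. IC50 is the concentration giving 50% of control growth rate; single-concentration value at 100 μM.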

Mus musculus [25] = organism: Mus musculus; assay: Inhibition of murine cytomegalo virus in mouse embryo fibroblasts cell lines was determined by plaque assay; format: functional, organism-based; details: Fibroblast; outline: as §2
Mus musculus [26] = assay: Compound was evaluated for mean day of death at 50 mg/kg at 48 h; format: functional; outline: as §1
Mus musculus [27] = assay: Compound was evaluated for 15 mice treated ip twice daily for 5 days at a dose of 1.9 mg/kg at 6 hr followed (MCMV) virus inoculation; format: functional; details: route intraperitoneal; outline: as §1
L1210 [28] = assay: In vitro inhibition of L1210 cell growth to half of the control rate; format: functional, cell-based; details: Mus musculus; outline: as §5

## Nc1ncnc2c1c(Br)cn2COC(CO)CO
Mus musculus [1]
  Activity: 13
Mus musculus [2]
  Activity: 12
Mus musculus [3]
  MDD: 4.8
[4]
  IC50: > 158 µM
Mus musculus [5]
  Mortality: 60%
Mus musculus [6]
  MDD: 7.1
Mus musculus [7]
  Activity: 0
Mus musculus [8]
  Activity: 13
Mus musculus [9]
  Activity: 6
Mus musculus [10]
  IC50: 1900 nM
Mus musculus [11]
  MDD: 8.4
[12]
  IC50: > 100 µM
[13]
  IC50: 2000 nM
Mus musculus [14]
  Activity: 0
Mus musculus [15]
  Activity: 9
[16]
  Mortality: 7%
[17]
  IC50: > 100 µM
Mus musculus [18]
  Activity: 10
Mus musculus [19]
  MDD: 8.7
[20]
  IC50: 300 nM
Mus musculus [21]
  Activity: 1
[22]
  IC50: 200 nM
Mus musculus [23]
  MDD: 5
L1210 [24]
  Activity: 0%
Mus musculus [25]
  IC50: 30 nM
Mus musculus [26]
  MDD: 7.5
Mus musculus [27]
  Activity: 5
L1210 [28]
  IC50: 710 nM
